Data from ChEMBL document CHEMBL1151266, “Cytotoxic principles from the formosan milkweed, Asclepias curassavica” (J Nat Prod, 2005).
≈ marks a conversion by molar mass, not a printed value.

Columns and labels:
Assay type in all cases: functional, cell-based
[1] = tested on: MDA-MB-231; experiment: Cytotoxicity against human MDA-MB-231 cells after 3 days by MTT assay; conditions: MDA-MB-231, 72 h
In short: (§1)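 Freshly trypsinized cells seeded at 5000-10 000 per well; test agents added from DMSO stock. After 3 days in culture, attached cells incubated with MTT (0.5 mg/mL, 1 h), then solubilized in DMSO; absorbance read at 550 nm. IC50 taken as concentration reducing cell growth by 50%.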

[2] = tested on: HepG2; experiment: Cytotoxicity against human HepG2 cells after 3 days by MTT assay; conditions: HepG2, 72 h
In short: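 Freshly trypsinized cells seeded at 5000-10 000 per well; test agents added from DMSO stock. After 3 days in culture, attached cells incubated with MTT (0.5 mg/mL, 1 h), then solubilized in DMSO; absorbance read at 550 nm.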

[3] = tested on: MCF7; experiment: Cytotoxicity against human MCF7 cells after 3 days by MTT assay; conditions: MCF7, 72 h; in short: as §1
[4] = tested on: A549; experiment: Cytotoxicity against human A549 cells after 3 days by MTT assay; conditions: A549, 72 h; in short: as §1
[5] = tested on: KB; experiment: Cytotoxicity against human KB cells

Row | Compound | IC50 [1] | IC50 [2] | IC50 [3] | IC50 [4] | IC50 [5]
1 | C[C@@H]1C[C@H](O)[C@]2(O)O[C@@H]3C[C@@]4(C=O)[C@@H](CC[C@@H]5[C@@H]4CC[C@]4(C)[C@@H](C6=CC(=O)OC6)C[C@@H](O)[C@]54O)C[C@H]3O[C@@H]2O1 | 0.98 µg/mL (≈ 1.79 µM) | 0.15 µg/mL (≈ 0.273 µM) | 0.48 µg/mL (≈ 0.875 µM) | 0.1 µg/mL (≈ 0.182 µM) | –
2 | CC(=O)O[C@@H]1C[C@]2(O)[C@@H]3CC[C@H]4C[C@H]5O[C@@H]6O[C@H](C)C[C@H](O)[C@]6(O)O[C@@H]5C[C@]4(C=O)[C@H]3CC[C@]2(C)[C@H]1C1=CC(=O)OC1 | 0.49 µg/mL (≈ 0.83 µM) | 0.39 µg/mL (≈ 0.66 µM) | 0.28 µg/mL (≈ 0.474 µM) | 0.11 µg/mL (≈ 0.186 µM) | –
3 | CC(=O)O[C@H]1C[C@@H](C)O[C@H]2O[C@@H]3C[C@@H]4CC[C@@H]5[C@H](CC[C@]6(C)[C@@H](C7=CC(=O)OC7)[C@H](OC(C)=O)C[C@]56O)[C@@]4(C=O)C[C@H]3O[C@]21O | 0.39 µg/mL (≈ 0.616 µM) | 0.13 µg/mL (≈ 0.205 µM) | 0.17 µg/mL (≈ 0.269 µM) | 0.02 µg/mL (≈ 0.0316 µM) | –
4 | CC(=O)O[C@H]1C[C@@H](C)O[C@H]2O[C@@H]3C[C@@H]4CC[C@@H]5[C@H](CC[C@]6(C)[C@@H](C7=CC(=O)OC7)[C@H](O)C[C@]56O)[C@@]4(C=O)C[C@H]3O[C@]21O | 1.52 µg/mL (≈ 2.57 µM) | 0.51 µg/mL (≈ 0.863 µM) | 1 µg/mL (≈ 1.69 µM) | 0.14 µg/mL (≈ 0.237 µM) | –
5 | C[C@@H]1C[C@@H](O)[C@]2(O)O[C@@H]3C[C@@]4(C=O)[C@@H](CC[C@@H]5[C@@H]4CC[C@]4(C)[C@@H](C6=CC(=O)OC6)C[C@@H](O)[C@]54O)C[C@H]3O[C@@H]2O1 | 0.45 µg/mL (≈ 0.82 µM) | 0.16 µg/mL (≈ 0.292 µM) | 0.38 µg/mL (≈ 0.693 µM) | 0.07 µg/mL (≈ 0.128 µM) | –
6 | CC(=O)O[C@H]1C[C@@H](C)O[C@H]2O[C@@H]3C[C@@H]4CC[C@@H]5[C@H](CC[C@]6(C)[C@@H](C7=CC(=O)OC7)CC[C@]56O)[C@@]4(C=O)C[C@H]3O[C@]21O [ASCLEPIN] | 0.06 µg/mL (≈ 0.104 µM) | 0.05 µg/mL (≈ 0.087 µM) | 0.02 µg/mL (≈ 0.0348 µM) | 0.01 µg/mL (≈ 0.0174 µM) | –
7 | C[C@@H]1C[C@@H](O)[C@]2(O)O[C@@H]3C[C@@]4(C=O)[C@@H](CC[C@@H]5[C@@H]4CC[C@]4(C)[C@@H](C6=CC(=O)OC6)CC[C@]54O)C[C@H]3O[C@@H]2O1 [CALACTIN] | 0.03 µg/mL (≈ 0.0563 µM) | 0.02 µg/mL (≈ 0.0375 µM) | 0.01 µg/mL (≈ 0.0188 µM) | 0.0029 µg/mL (≈ 0.00544 µM) | –
8 | C[C@@H]1C[C@H](O)[C@]2(O)O[C@@H]3C[C@@]4(C=O)[C@@H](CC[C@@H]5[C@@H]4CC[C@]4(C)[C@@H](C6=CC(=O)OC6)CC[C@]54O)C[C@H]3O[C@@H]2O1 [CALOTROPIN] | 0.16 µg/mL (≈ 0.3 µM) | 0.11 µg/mL (≈ 0.207 µM) | 0.08 µg/mL (≈ 0.15 µM) | 0.02 µg/mL (≈ 0.0375 µM) | 0.015 µg/mL (≈ 0.0282 µM)
9 | C[C@]12CC[C@H](O)C[C@H]1CC[C@@H]1[C@@H]2CC[C@]2(C)[C@@H](C3=CC(=O)OC3)CC[C@]12O [DIGITOXIGENIN] | 1.9 µg/mL (≈ 5.07 µM) | 0.12 µg/mL (≈ 0.32 µM) | 1.69 µg/mL (≈ 4.51 µM) | 0.24 µg/mL (≈ 0.641 µM) | –
10 | COc1cccc2c1C(=O)c1c(O)c3c(c(O)c1C2=O)C[C@@](O)(C(=O)CO)C[C@@H]3O[C@H]1C[C@H](N)[C@H](O)[C@H](C)O1 [DOXORUBICIN] | – | – | 0.56 µg/mL (≈ 1.03 µM) | 0.79 µg/mL (≈ 1.45 µM) | –
11 | C[C@@H]1CC(=O)[C@]2(O)O[C@@H]3C[C@@]4(C=O)[C@@H](CC[C@@H]5[C@@H]4CC[C@]4(C)[C@@H](C6=CC(=O)OC6)CC[C@]54O)C[C@H]3O[C@@H]2O1 [USCHARIDIN] | 0.09 µg/mL (≈ 0.17 µM) | 0.04 µg/mL (≈ 0.0754 µM) | 0.04 µg/mL (≈ 0.0754 µM) | 0.01 µg/mL (≈ 0.0188 µM) | –
12 | C[C@@H]1C[C@@]2(N=CCS2)[C@]2(O)O[C@@H]3C[C@@]4(C=O)[C@@H](CC[C@@H]5[C@@H]4CC[C@]4(C)[C@@H](C6=CC(=O)OC6)CC[C@]54O)C[C@H]3O[C@@H]2O1 [USCHARIN] | 0.1 µg/mL (≈ 0.17 µM) | 1.1 µg/mL (≈ 1.87 µM) | 0.04 µg/mL (≈ 0.0681 µM) | 0.01 µg/mL (≈ 0.017 µM) | –
